In series [1] the target is T1, Pantothenate synthetase (Mycobacterium tuberculosis, UniProt P9WIL5).
T1 sequence (P9WIL5 whole entry): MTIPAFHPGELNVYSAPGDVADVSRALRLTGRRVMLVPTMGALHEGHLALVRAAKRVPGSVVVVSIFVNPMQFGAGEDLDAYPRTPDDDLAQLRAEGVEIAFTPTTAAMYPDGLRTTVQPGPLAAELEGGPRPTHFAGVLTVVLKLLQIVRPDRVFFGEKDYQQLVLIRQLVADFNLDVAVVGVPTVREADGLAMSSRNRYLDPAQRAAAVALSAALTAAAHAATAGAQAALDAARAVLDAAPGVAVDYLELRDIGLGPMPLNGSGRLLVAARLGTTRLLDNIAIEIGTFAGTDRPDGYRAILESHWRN
Kind of series: Inhibition of Mycobacterium tuberculosis pantothenate synthetase expressed in Escherichia coli BL21 (DE3) by spectrophotometry. The gist of the method:
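Reaction started by adding PS diluted in buffer; absorbance at 340 nm read every 12 s for 120 s. Percent inhibition = 100 × [1 − (compound rate − background rate)/(full reaction rate − background rate)].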

Series [2] deals with Mycobacterium tuberculosis. The series is described as follows: Antimycobacterial activity against Mycobacterium tuberculosis H37Rv ATCC 27294 assessed as growth inhibition after 28 days by agar dilution method. It is filed as functional. The conditions noted are these: H37Rv ATCC 27294, 672 h. In outline: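 Agar dilution in Middlebrook 7H11 with OADC; two-fold dilutions, final 50 to 0.78 µg/mL. Inoculum from fresh 7H11 slants, 1 mg/mL wet weight in 0.05% Tween 80 saline, diluted 10⁻² (~10⁷ cfu/mL); 5 µL spotted per tube. Incubated 37 °C, read at 28 days; MIC = lowest concentration giving complete growth inhibition. Isoniazid, ethambutol, GSK358607A references.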
(In general: In agar dilution, organisms are placed on agar that contains the substance at set levels.)

Series [3] in a line: Cytotoxicity against mouse RAW264.7 cells assessed as inhibition of cell viability at 50 uM after 72 hrs by MTT assay. Type of series: cell-based. The following applies: read-out: INH. A general note: Formazan colour is commonly taken as a measure of viable cells.
Series [4] addresses T2, Pantothenate synthetase (Mycobacterium tuberculosis) (UniProt P9WIL5).
T2 sequence (whole entry): T1 sequence (P9WIL5 whole entry)
The series is described as follows: Binding affinity to Mycobacterium tuberculosis pantothenate synthetase assessed as melting temperature by differential scanning fluorimetry. The gist of the method:
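Protein–ligand complexes with SYPRO Orange dye heated 25 to 95 °C in 0.1 °C steps; fluorescence tracked to obtain Tm, with shift relative to native protein taken as stabilisation from binding.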
(DSF heats the sample and reads unfolding from a dye or from intrinsic fluorescence.)

SMILES strings stand for the structures. Values after ≈ are worked out from the molar mass of the structure shown. Where only a bound is given, the exact number is not on record here.

A word on the IC50: it is the point on the concentration scale where inhibition reaches its midpoint. A lower IC50 goes with higher potency. Broadly, the MIC is the smallest concentration in the dilution series that meets the test's criterion for growth inhibition. `COc1ccccc1C(=O)NNC(=O)c1c(C)nc2ccccn12` yielded an IC50 in series [1] of 8.21 µM. Further, the MIC in series [2] is 19.2 µM (≈ 6.24 µg/mL). Further, the cytotoxicity at 72 h, 50 µM in series [3] was found to be 19%.
The matching figures for `Cc1nc2ccccn2c1C(=O)N/N=C/c1ccc(O)cc1`: 7.49 µM, 21.2 µM (≈ 6.24 µg/mL) and 19.4%.
On to `Cc1ccc2nc(C)c(C(=O)NCc3cccs3)n2c1`, for which the IC50 in series [1] amounted to 8.12 µM. Moreover, the MIC in series [2] turned out to be 0.19 µM (≈ 0.0542 µg/mL).
The matching figures for `Cc1nc2ccccn2c1C(=O)N/N=C/c1ccccc1`: 4.86 µM and 179 µM (≈ 49.9 µg/mL).
The matching figures for `CCOc1ccc(NC(=O)c2c(C)nc3ccccn23)cc1`: over 25 µM and 42.2 µM (≈ 12.5 µg/mL).
The matching figures for `Cc1nc2ccccn2c1C(=O)NNC(=O)c1cccc([N+](=O)[O-])c1`: 9.2 µM and 36.8 µM (≈ 12.5 µg/mL).
In series [1], `Cc1nc2ccccn2c1C(=O)Nc1cccc(C(F)(F)F)c1` registered an IC50 of 7.01 µM. Further, in series [2], the MIC was 78.1 µM (≈ 24.9 µg/mL).
The matching figures for `Cc1nc2ccccn2c1C(=O)Nc1ccc(Cl)cc1`: 2.6 µM and 87.4 µM (≈ 25 µg/mL).
The matching figures for `NNC(=O)c1ccncc1` [ISONIAZID]: over 25 µM and 0.72 µM (≈ 0.0987 µg/mL).
In the case of `Cc1nc2ccccn2c1C(=O)NCCc1ccccc1`, the IC50 in series [1] is 5.77 µM. The minimum inhibitory concentration (MIC) in series [2] turned out to be 89.3 µM (≈ 24.9 µg/mL).
For the molecule `Cc1ccc(C(=O)NNC(=O)c2c(C)nc3ccccn23)cc1`, it took 3.35 µM to reach half-maximal inhibition in series [1] (IC50). For the same molecule, the minimum inhibitory concentration (MIC) in series [2] came to 80.9 µM (≈ 24.9 µg/mL).
`Cc1nc2ccccn2c1C(=O)NCc1ccccc1` registered a concentration for half-maximal inhibition (IC50) in series [1] of 2.74 µM. In series [2], the MIC amounted to 23.5 µM (≈ 6.23 µg/mL). Further, the cytotoxicity at 72 h, 50 µM in series [3] is 24.5%.
The matching figures for `Cc1ccc(/C=N/NC(=O)c2c(C)nc3ccccn23)cc1`: 7.46 µM, 21.3 µM (≈ 6.24 µg/mL) and 16.7%.
`Cc1nc2ccccn2c1C(=O)N/N=C/c1ccc(OCc2ccccc2)cc1`: the concentration for half-maximal inhibition (IC50) in series [1] came out at 5.37 µM. In addition, the minimum inhibitory concentration (MIC) in series [2] was 32.5 µM (≈ 12.5 µg/mL).
For `Cc1nc2ccccn2c1C(=O)NNC(=O)c1cccc2ccccc12`, the Tm in series [4] is 51 °C. The 50% inhibitory concentration (IC50) in series [1] is 1.9 µM. The minimal inhibitory concentration (MIC) in series [2] stood at 4.53 µM (≈ 1.56 µg/mL). Besides, the cytotoxicity at 72 h, 50 µM in series [3] worked out at 28.4%.
`Cc1nc2ccccn2c1C(=O)NCc1ccco1` yielded a concentration for half-maximal inhibition (IC50) in series [1] of 2.81 µM. In series [2], the minimum inhibitory concentration (MIC) came to 24.4 µM (≈ 6.23 µg/mL). Moreover, the cytotoxicity at 72 h, 50 µM in series [3] was 20.7%.
In series [1], `Cc1nc2ccccn2c1C(=O)Nc1ccccc1` had an IC50 of 12.8 µM. Besides, the MIC in series [2] amounted to 188 µM (≈ 47.2 µg/mL).
The molecule `Cc1nc2ccccn2c1C(=O)NNC(=O)C1CCCCC1` came in with an IC50 in series [1] of 7.7 µM. The MIC in series [2] worked out at 10.4 µM (≈ 3.12 µg/mL). For the same molecule, in series [3], the cytotoxicity at 72 h, 50 µM stood at 31.7%.
For the molecule `COc1ccc(/C=N/NC(=O)c2c(C)nc3ccccn23)cc1`, half-maximal inhibition in series [1] (IC50) was put at 6.37 µM. The minimum inhibitory concentration (MIC) in series [2] was determined as 80.9 µM (≈ 24.9 µg/mL).
In turn, `Cc1nc2ccccn2c1C(=O)N/N=C/c1ccc([N+](=O)[O-])cc1` registered a concentration for half-maximal inhibition (IC50) in series [1] of over 25 µM. In addition, the minimal inhibitory concentration (MIC) in series [2] is 38.6 µM (≈ 12.5 µg/mL).
`Cc1nc2ccccn2c1C(=O)NNC(=O)c1ccco1` displayed an IC50 in series [1] of 8.93 µM. For the same molecule, in series [2], the MIC was 11 µM (≈ 3.12 µg/mL). Besides, in series [3], the cytotoxicity at 72 h, 50 µM worked out at 16.8%.
The molecule `COc1cc(/C=N/NC(=O)c2c(C)nc3ccccn23)cc(OC)c1OC` returned an IC50 in series [1] of 7.05 µM. In addition, the minimum inhibitory concentration (MIC) in series [2] was found to be 67.8 µM (≈ 25 µg/mL).
`Cc1nc2ccccn2c1C(=O)NNC(=O)c1cc([N+](=O)[O-])cc([N+](=O)[O-])c1` had a 50% inhibitory concentration (IC50) in series [1] of 6.48 µM. For the same molecule, in series [2], the minimum inhibitory concentration (MIC) came to 16.2 µM (≈ 6.24 µg/mL). Besides, the cytotoxicity at 72 h, 50 µM in series [3] is 40.6%.
In turn, `Cc1nc2ccccn2c1C(=O)N/N=C/c1ccc(Br)cc1` gave an IC50 in series [1] of 4.43 µM. Also, in series [2], the minimal inhibitory concentration (MIC) came to 35 µM (≈ 12.5 µg/mL).
The matching figures for `Cc1nc2ccccn2c1C(=O)Nc1ccc(Br)cc1`: 6.95 µM and 37.9 µM (≈ 12.5 µg/mL).
The matching figures for `Cc1nc2ccccn2c1C(=O)NNC(=O)c1ccccc1`: 3.54 µM and 42.4 µM (≈ 12.5 µg/mL).
In turn, `Cc1nc2ccccn2c1C(=O)Nc1ccccn1` came in with an IC50 in series [1] of over 25 µM. Moreover, in series [2], the minimum inhibitory concentration (MIC) amounted to 98.8 µM (≈ 24.9 µg/mL).
With `Cc1nc2ccccn2c1C(=O)N/N=C/c1ccc(C(F)(F)F)cc1`, half-maximal inhibition in series [1] (IC50) was put at 8.18 µM. Besides, the MIC in series [2] is 9.01 µM (≈ 3.12 µg/mL). Further, in series [3], the cytotoxicity at 72 h, 50 µM was 24.6%.
The matching figures for `Cc1nc2ccccn2c1C(=O)N/N=C/c1ccc(F)cc1`: 3.77 µM, 21 µM (≈ 6.23 µg/mL) and 20.9%.
As to `CC[C@@H](CO)NCCN[C@@H](CC)CO` [ETHAMBUTOL], the IC50 in series [1] was over 25 µM. Further, the MIC in series [2] came to 7.64 µM (≈ 1.56 µg/mL).
Regarding `Cc1nc2ccccn2c1C(=O)NNC(=O)c1ccc(Cl)cc1Cl`, in series [1], inhibition was half-maximal at 5.13 µM (IC50). Further, the MIC in series [2] was 17.2 µM (≈ 6.25 µg/mL). The cytotoxicity at 72 h, 50 µM in series [3] stood at 20.1%.
In turn, `Cc1nc2ccccn2c1C(=O)NC1CCCCC1` displayed a 50% inhibitory concentration (IC50) in series [1] of 1.99 µM. The MIC in series [2] came to 96.9 µM (≈ 24.9 µg/mL).
The matching figures for `Cc1nc2ccccn2c1C(=O)NNC(=O)c1ccc(Oc2ccccc2)cc1`: 7.22 µM and 32.3 µM (≈ 12.5 µg/mL).

The record behind these values is ChEMBL document CHEMBL3351510, “Identification and development of 2-methylimidazo[1,2-a]pyridine-3-carboxamides as Mycobacterium tuberculosis pantothenate synthetase inhibitors” (Bioorg Med Chem, 2014).
